Measured values as given in paper PMC6045484 (ACS Omega, 2018).
In brackets after ≈: the same amount, converted by molar mass.

Assays:
P. falciparum (D6) = experiment: in vitro antimalarial activity, plasmodial LDH; type: cell-based, Plasmodium falciparum; conditions: CQ-sensitive D6 strain, 72 h
MRSA (ATCC33591) = experiment: in vitro antibacterial activity; type: cell-based, methicillin-resistant Staphylococcus aureus; conditions: methicillin-resistant S. aureus; highest test concentration 20 μg/mL
Method in brief: (§1)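 Test compound serially diluted in 20% DMSO/saline and plated in duplicate, up to 20 μg/mL. Inoculum in cation-adjusted Mueller–Hinton broth, pH 7.3, set by OD630 to 5 × 10^5 CFU/mL. Incubated 16–20 h at 35 °C; 530 nm read before and after. IC50 is 50% growth inhibition; MIC is no detectable growth. MBC from clear wells subcultured on agar. Ciprofloxacin control.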

C. glabrata ATCC90030 = experiment: in vitro antifungal activity; type: cell-based, Candida glabrata
Method in brief: (§2)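 Modified NCCLS broth method in Sabouraud dextrose. Inoculum set by OD630 to 1.5 × 10^3 CFU/mL. Test compound serially diluted in 20% DMSO/saline, duplicate wells, up to 20 μg/mL. Incubated 70–74 h at 35 °C; 530 nm read before and after. IC50 is 50% growth inhibition; MIC is no detectable growth. MFC from clear wells subcultured on agar. Amphotericin B control.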

[1] = tested on: SK-MEL, KB, BT-549, SK-OV-3, VERO and LLC-PK1 cells; experiment: cytotoxicity, neutral red uptake assay; type: cell-based, mammalian; conditions: highest test concentration 4760 ng/mL
Method in brief: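 Cells seeded at 25 000/well and allowed 24 h to reach confluence. Test compound was then added and incubated 48 h. Viable cells were counted by a modified neutral red uptake method. The panel was four human cancer lines and two noncancerous mammalian kidney lines. Doxorubicin served as positive control and DMSO as negative control.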

[2] = tested on: M. intracellulare (ATCC23068); experiment: in vitro antibacterial activity, modified alamarBlue procedure; type: cell-based, Mycobacterium intracellulare; conditions: highest test concentration 20 μg/mL
Method in brief: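 Modified alamarBlue microplate method. Test compound serially diluted in 20% DMSO/saline, duplicate wells, up to 20 μg/mL. Inoculum 2.0 × 10^6 CFU/mL in Middlebrook 7H9 with OADC, pH 7.3, containing 5% alamarBlue. Incubated 70–74 h at 37 °C, 10% CO2; fluorescence 544ex/590em read before and after. MIC: no blue-to-pink change. MBC by subculturing blue wells on agar. Ciprofloxacin control.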

SA (ATCC29213) = experiment: in vitro antibacterial activity; type: cell-based; conditions: Staphylococcus aureus; highest test concentration 20 μg/mL
Method in brief: as §1

C. albicans ATCC90028 = experiment: in vitro antifungal activity; type: cell-based, Candida albicans
Method in brief: as §2

C. krusei ATCC6258 = experiment: in vitro antifungal activity; type: cell-based, Candida krusei
Method in brief: as §2

[3] = tested on: L. donovani promastigotes; experiment: in vitro antileishmanial activity, alamarBlue assay; type: cell-based, Leishmania donovani; conditions: promastigotes, 48 h
P. falciparum (W2) = experiment: in vitro antimalarial activity, plasmodial LDH; type: cell-based, Plasmodium falciparum; conditions: CQ-resistant W2 strain, 72 h
Method in brief: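 P. falciparum-infected erythrocytes (2% parasitemia, 2% hematocrit) in RPMI 1640 with 10% human serum and 60 μg/mL amikacin. Exposed to test compound dilutions for 72 h at 37 °C under 90% N2/5% O2/5% CO2. LDH measured with Malstat reagent (30 min, room temperature), then NBT/PES for 1 h in the dark, stopped with 5% acetic acid, read at 650 nm. IC50 from dose-response curves.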

C. neoformans ATCC90113 = experiment: in vitro antifungal activity; type: cell-based, Cryptococcus neoformans
Method in brief: as §2

A. fumigatus ATCC 90906 = experiment: in vitro antifungal activity; type: cell-based, Aspergillus fumigatus
Method in brief: as §2

Structure (SMILES)	P. falciparum (D6) IC50 (P. falciparum (D6)) [µg/mL]	IC50 (concentration that affords 50% growth inhibition), MRSA (MRSA (ATCC33591)) [µg/mL]	MBC (minimum bactericidal concentration), MRSA (MRSA (ATCC33591)) [µg/mL]	MIC, MRSA (MRSA (ATCC33591)) [µg/mL]	C. glabrata IC50 (C. glabrata ATCC90030)	C. glabrata MFC (C. glabrata ATCC90030)	C. glabrata MIC (C. glabrata ATCC90030)	cytotoxicity CTX [1]	IC50 (concentration that affords 50% growth inhibition), M. intracellulare [2] [µg/mL]	MBC (minimum bactericidal concentration), M. intracellulare [2] [µg/mL]	MIC, M. intracellulare [2] [µg/mL]	IC50 (concentration that affords 50% growth inhibition), SA (SA (ATCC29213)) [µg/mL]	MBC (minimum bactericidal concentration), SA (SA (ATCC29213)) [µg/mL]	MIC, SA (SA (ATCC29213)) [µg/mL]	C. albicans IC50 (C. albicans ATCC90028)	C. albicans MFC (C. albicans ATCC90028)	C. albicans MIC (C. albicans ATCC90028)	C. krusei IC50 (C. krusei ATCC6258)	C. krusei MFC (C. krusei ATCC6258)	C. krusei MIC (C. krusei ATCC6258)	further results
CCCCCCOc1c(OC)cc(NC(C)CCCNC(=O)C2CCCN2)c2nc(C(C)(C)C)ccc12 (stereo not shown) [compound 103, N-(4-(2-tert-Butyl-5-(hexyloxy)-6-methoxyquinolin-8-lamino)pentyl)pyrrolidine-2-carboxamide]	4	2.64 (≈ 5.15 µM)	20.00 (≈ 39 µM)	5.00 (≈ 9.75 µM)	8.91 µg/mL	10.00 µg/mL	10.00 µg/mL	NC (NC, not cytotoxic up to 4760 ng/mL (4.76 μg/mL))	5.94 (≈ 11.6 µM)	10.00 (≈ 19.5 µM)	10.00 (≈ 19.5 µM)	2.89 (≈ 5.64 µM)	10.00 (≈ 19.5 µM)	5.00 (≈ 9.75 µM)	11.54 µg/mL	20.00 µg/mL	20.00 µg/mL	8.76 µg/mL	10.00 µg/mL	10.00 µg/mL	L. donovani IC50 [3]: 4.0 µg/mL; L. donovani IC90 [3]: 6.8 µg/mL; P. falciparum (W2) IC50 (P. falciparum (W2)): 2.7 µg/mL; C. neoformans IC50 (C. neoformans ATCC90113): 1.49 µg/mL; C. neoformans MFC (C. neoformans ATCC90113): 2.50 µg/mL; C. neoformans MIC (C. neoformans ATCC90113): 2.50 µg/mL; A. fumigatus IC50 (A. fumigatus ATCC 90906): NA (NA, no activity at the highest test concentration of 20 μg/mL); A. fumigatus MFC (A. fumigatus ATCC 90906): NA (NA, no activity at the highest test concentration of 20 μg/mL); A. fumigatus MIC (A. fumigatus ATCC 90906): NA (NA, no activity at the highest test concentration of 20 μg/mL)
CCCCCCCOc1c(OC)cc(NC(C)CCCNC(=O)C2CCCN2)c2nc(C(C)(C)C)ccc12 (stereo not shown) [compound 113, N-(4-(2-tert-Butyl-5-(heptyloxy)-6-methoxyquinolin-8-lamino)pentyl)pyrrolidine-2-carboxamide]	2.4	3.16 (≈ 6 µM)	20.00 (≈ 38 µM)	5.00 (≈ 9.49 µM)	NA (NA, no activity at the highest test concentration of 20 μg/mL)	NA (NA, no activity at the highest test concentration of 20 μg/mL)	NA (NA, no activity at the highest test concentration of 20 μg/mL)	NC (NC, not cytotoxic up to 4760 ng/mL (4.76 μg/mL))	16.67 (≈ 31.6 µM)	20.00 (≈ 38 µM)	20.00 (≈ 38 µM)	3.52 (≈ 6.68 µM)	10.00 (≈ 19 µM)	10.00 (≈ 19 µM)	NA (NA, no activity at the highest test concentration of 20 μg/mL)	NA (NA, no activity at the highest test concentration of 20 μg/mL)	NA (NA, no activity at the highest test concentration of 20 μg/mL)	NA (NA, no activity at the highest test concentration of 20 μg/mL)	NA (NA, no activity at the highest test concentration of 20 μg/mL)	NA (NA, no activity at the highest test concentration of 20 μg/mL)	L. donovani IC50 [3]: 3.8 µg/mL; L. donovani IC90 [3]: 7 µg/mL; P. falciparum (W2) IC50 (P. falciparum (W2)): 1.5 µg/mL; C. neoformans IC50 (C. neoformans ATCC90113): 2.93 µg/mL; C. neoformans MFC (C. neoformans ATCC90113): 5.00 µg/mL; C. neoformans MIC (C. neoformans ATCC90113): 5.00 µg/mL; A. fumigatus IC50 (A. fumigatus ATCC 90906): NA (NA, no activity at the highest test concentration of 20 μg/mL); A. fumigatus MFC (A. fumigatus ATCC 90906): NA (NA, no activity at the highest test concentration of 20 μg/mL); A. fumigatus MIC (A. fumigatus ATCC 90906): NA (NA, no activity at the highest test concentration of 20 μg/mL)
